Data on four compounds can be found in ChEMBL document CHEMBL4052593, “Pharmacokinetic Analysis and in Vivo Antitumor Efficacy of Taccalonolides AF and AJ” (J Nat Prod, 2017).

The subject of series [1] is Liver. Nature of the series: Half life in human liver microsomes in absence of NADPH by LC-MS/MS analysis. The format is ADME, microsome. A general note: Liver microsomes are a subcellular fraction often used to study metabolism.
Series [2] has as its system Mus musculus. Nature of the series: Clearance in athymic nude mouse at 300 ug, iv after 2 hrs by LC-MS analysis. The format is ADME, organism-based. The conditions noted are these: in vivo. In outline:
(§1)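 Female athymic nude mice, 6–7 weeks old, got a 300 µg IV tail-vein bolus. Plasma was taken from 3–5 mice per time point (pre-dose, end of infusion, 0.25, 0.5, 1, 2 h), ethyl acetate-extracted and quantified by LC-MS against weighted (1/X2) calibration curves. Noncompartmental analysis: Cmax by inspection, t1/2 from the last two log points, AUC by linear trapezoid extrapolated to infinity, CL = dose/AUC.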

The test system of series [3] is SCC-4. Nature of the series: Antitumor activity against human SCC4 cells xenografted in athymic nude mouse assessed as tumor burden at 80 ug administered intratumorally on day 0 and day 3 measured on day 10 post dose. Type of series: functional. An outline of the steps:
(§2)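 Female athymic nude mice, 6–7 weeks old, received 1 × 10^6 SCC-4 cells subcutaneously in the rear flank. Treatment began when tumors averaged 200 mm3. Under isoflurane, tumors were injected directly on days 0 and 3 with drug in 100 µL PBS with final 8% ethanol, or with vehicle only; the total dose was split between the two days. Calipers were read every 2–4 days and volume taken as width × length × height. Body weight and toxicity were monitored. Groups were compared over 17 days by two-way ANOVA with Tukey post-hoc; time for tumors to reach 1,500 mm3 was also tracked.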

Series [4] has as its system SCC-4. Nature of the series: Antitumor activity against human SCC4 cells xenografted in athymic nude mouse assessed as tumor growth inhibition at 40 ug administered intratumorally on day 0 and day 3 measured up to 2 weeks. The format is functional, cell-based. In outline:
as §2
In general terms: Xenograft models place foreign cells or tissue in a host animal.

In series [5] the test system is MDA-MB-435. Nature of the series: Antiproliferative activity against human MDA-MB-435 cells assessed as cell growth inhibition in presence of 10% FBS by sulforhodamine B assay. Type of series: functional. An outline of the steps:
(§3)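 MDA-MB-435 cells, normally kept in IMEM with 10% FBS and gentamicin, were exposed to concentration-response series in medium holding 0.1%, 1% or 10% serum. Growth was measured by sulforhodamine B staining. Cell density at the time of drug addition marked the line between antiproliferative and cytotoxic effect. GI50 was taken from the curves. Three independent experiments were run, each concentration in triplicate, reported as mean ± SEM.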
Background: Sulforhodamine B stains cellular protein and so reports cell mass.

For series [6], the system named is Liver. Nature of the series: Intrinsic clearance in human liver microsomes in presence of NADPH by LC-MS/MS analysis. The format is ADME, microsome.
Series [7] has as its system MDA-MB-435. Nature of the series: Ratio of GI50 for human MDA-MB-435 cells in presence of 10% FBS to GI50 for human MDA-MB-435 cells in presence of 0.1% FBS. The format is functional. In outline:
(§4)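 MDA-MB-435 human melanoma cells were kept in IMEM with 10% FBS. They were tested across a concentration range in 0.1, 1 or 10% serum using sulforhodamine B, with cell density at drug addition as the cytotoxicity baseline. GI50 in 1% or 10% serum was divided by GI50 in 0.1% serum. Three independent experiments, each concentration in triplicate.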

For series [8], the system named is SCC-4. Nature of the series: Antitumor activity against human SCC4 cells xenografted in athymic nude mouse assessed as reduction in tumor burden at 80 ug administered intratumorally on day 0 and day 3 measured on day 51 post dose. Type of series: functional, cell-based. In outline:
as §2

For series [9], the system named is MDA-MB-435. Nature of the series: Antiproliferative activity against human MDA-MB-435 cells assessed as cell growth inhibition in presence of 1% FBS by sulforhodamine B assay. The format is functional. In outline: as §3
For series [10], the system named is Mus musculus. Nature of the series: Elimination half life in athymic nude mouse at 300 ug, iv after 2 hrs by LC-MS analysis. The format is ADME, organism-based. Conditions: in vivo. In outline: as §1
Series [11] has as its system MDA-MB-435. Nature of the series: Antiproliferative activity against human MDA-MB-435 cells assessed as cell growth inhibition in presence of 0.1% FBS by sulforhodamine B assay. Type of series: functional. In outline:
as §3

Series [12] concerns Liver. Nature of the series: Half life in human liver microsomes in presence of NADPH by LC-MS/MS analysis. The format is ADME, microsome.
Series [13] concerns Mus musculus. Nature of the series: AUC in athymic nude mouse at 300 ug, iv after 2 hrs by LC-MS analysis. Conditions: in vivo. The arrangement: dose 300 ug, time < 2 hr, route intravenous. The format is ADME, organism-based. An outline of the steps: as §1
Series [14] deals with Mus musculus. Nature of the series: Toxicity in athymic nude mouse xenografted with human SCC4 cells assessed as weight loss at 40 ug administered intratumorally on day 0 and day 3 measured up to 2 weeks. Conditions: in vivo, other, 336 h. In outline: (§5)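 SCC-4 cells (1 × 10^6) were implanted subcutaneously in the rear flank of 6–7 week old female athymic nude mice. At an average tumor volume of 200 mm3, mice were grouped. Tumors were injected on days 0 and 3 with drug in 100 µL PBS containing 8% ethanol, or vehicle, under isoflurane. Mice were monitored for weight loss and toxicity; tumors were measured with calipers every 2–4 days.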

In another series the test system is HeLa. Nature of the series: Antiproliferative activity against human HeLa cells after 48 hrs by SRB assay. The format is functional, cell-based.
Series [15] deals with Mus musculus. Nature of the series: Cmax in athymic nude mouse at 300 ug, iv after 2 hrs by LC-MS analysis. Type of series: ADME, organism-based. The arrangement: dose 300 ug, route intravenous. Conditions: in vivo. An outline of the steps: as §1
Series [16] concerns MDA-MB-435. Nature of the series: Ratio of GI50 for human MDA-MB-435 cells in presence of 1% FBS to GI50 for human MDA-MB-435 cells in presence of 0.1% FBS. The format is functional. An outline of the steps:
as §4

Series [17] concerns MDA-MB-435. Nature of the series: Antiproliferative activity against human MDA-MB-435 cells assessed as cell growth inhibition at 1 nM in presence of 0.1% FBS by sulforhodamine B assay relative to control. Conditions: MDA-MB-435, read-out: GI.
In series [18] the test system is MDA-MB-435. Nature of the series: Antiproliferative activity against human MDA-MB-435 cells assessed as cell growth inhibition at 1 nM in presence of 1% FBS by sulforhodamine B assay relative to control. Conditions: MDA-MB-435, read-out: GI.
The test system of series [19] is MDA-MB-435. Nature of the series: Antiproliferative activity against human MDA-MB-435 cells assessed as cell growth inhibition at 1 nM in presence of 10% FBS by sulforhodamine B assay relative to control. The conditions noted are these: MDA-MB-435, read-out: GI.
Series [20] has as its system SCC-4. Nature of the series: Antitumor activity against human SCC4 cells xenografted in athymic nude mouse assessed as tumor growth inhibition at 40 to 80 ug administered intratumorally on day 0 and day 3 measured on day 17 post dose. Type of series: functional, cell-based. An outline of the steps: as §2
Series [21] deals with SCC-4. Nature of the series: Antitumor activity against human SCC4 cells xenografted in athymic nude mouse assessed as tumor growth inhibition administered intratumorally on day 0 and day 3 measured up to day 17 post dose. The format is functional, cell-based. An outline of the steps:
as §2

Series [22] has as its system SCC-4. Nature of the series: Antitumor activity against human SCC4 cells xenografted in athymic nude mouse assessed as tumor growth inhibition at 20 ug administered intratumorally on day 0 and day 3 measured every 2 to 4 days up to 2 weeks. The format is functional, cell-based. An outline of the steps:
as §2

The next series deals with Plasma. Nature of the series: Drug uptake in athymic nude mouse plasma at 300 ug, iv after 2 hrs by LC-MS analysis. The format is ADME, organism-based. Conditions: in vivo. An outline of the steps:
as §1

Series [23] concerns Mus musculus. Nature of the series: Toxicity against athymic nude mouse xenografted with human SCC4 cells assessed as weight loss at 40 ug administered intratumorally on day 0 and day 3 measured up to day 17 post dose. The conditions noted are these: in vivo, other. An outline of the steps:
as §5

Series [24] concerns Liver. Nature of the series: Intrinsic clearance in human liver microsomes in absence of NADPH by LC-MS/MS analysis. Type of series: ADME, microsome.
In series [25] the test system is SCC-4. Nature of the series: Antitumor activity against human SCC4 cells xenografted in athymic nude mouse assessed as tumor growth inhibition at 40 to 80 ug administered intratumorally on day 0 and day 3 measured on day 14 post dose. Type of series: functional, cell-based. An outline of the steps: as §2

pIC50: −log10 of the molar value. The source made the active and inactive calls. No cut-off for these calls is given here.

For the compound `CC(=O)O[C@@H]1[C@H]2[C@H]3[C@H]([C@H](OC(C)=O)[C@H](OC(C)=O)[C@]2(C)[C@H]2[C@H](C)[C@H]4O[C@]45OC(=O)[C@@](C)(O)[C@]5(C)[C@H]12)[C@]1(C)[C@H](C[C@@H]2O[C@@H]2[C@@H]1OC(C)=O)C(=O)[C@@H]3O`, the t1/2 with Liver [1] was above 4 h; in the series with Liver [12], 1.38 h. In the series on Mus musculus [2], this compound came in with a CL of 240 mL/h. The Activity is listed as below 1500 mm3 with SCC-4 [3] and “Non-Toxic” in the series on Mus musculus [14]. Also, the TGI entry in the series with SCC-4 [4] is “Active”. For the same compound, the GI50 in the series on MDA-MB-435 [5] worked out at 47 nM; in the series with MDA-MB-435 [9] it was 30 nM; with MDA-MB-435 [11], 25 nM. Moreover, the CLH with Liver [6] was found to be 8.3 µL/min/mg. In addition, the RatioGI50 in the series with MDA-MB-435 [7] is given as 1.9; with MDA-MB-435 [16], 1.2. Also, the result in the series on SCC-4 [8] was Active. Further, in the series with Mus musculus [10], the “beta t1/2” value stood at 0.733 h. The compound further gave an AUC in the series on Mus musculus [13] of 1300 ng·h/mL. For the same compound, the pIC50 in the series with HeLa was 7.62. The compound further displayed a Cmax in the series with Mus musculus [15] of 8600 ng/mL.
Take `CC(=O)CC(c1ccccc1)c1c(O)c2ccccc2oc1=O` (stereo not given) [WARFARIN]: the CLH in the series with Liver [6] worked out at 0 µL/min/mg.
Consider `CC(=O)O[C@H]1C(=O)[C@@]2(C)[C@H]([C@H](OC(=O)c3ccccc3)[C@]3(O)C[C@H](OC(=O)[C@H](O)[C@@H](NC(=O)c4ccccc4)c4ccccc4)C(C)=C1C3(C)C)[C@]1(OC(C)=O)CO[C@@H]1C[C@@H]2O` [PACLITAXEL], for which the inhibition of growth at 0.001 µM with MDA-MB-435 [17] came to 54%; in the series with MDA-MB-435 [18], 27%; with MDA-MB-435 [19], 9%. Further, the GI50 was 3.4 nM in the series on MDA-MB-435 [5], 1.9 nM in the series on MDA-MB-435 [9] and 1 nM with MDA-MB-435 [11].
Consider `CC(=O)O[C@H]1[C@H]2[C@H]([C@@H]3[C@@H](O)[C@@H]4[C@H]([C@H](C)[C@H]5O[C@]56OC(=O)[C@@](C)(O)[C@]46C)[C@@]3(C)[C@H]1OC(C)=O)[C@@H](O)C(=O)[C@H]1C[C@@H]3O[C@@H]3[C@H](OC(C)=O)[C@]21C`, for which the TGI entry with SCC-4 [20] and in the series on SCC-4 [25] was “Active” in each case. The figures for the t1/2 with Liver [1] and in the series with Liver [12] were above 4 h and 0.783 h, respectively. In the series with Mus musculus [2], this compound yielded a CL of 85 mL/h. For the same compound, the TGI entry in the series on SCC-4 [21] was “Dose-dependent effect”. Moreover, the Activity with SCC-4 [3] is below 1500 mm3; with Mus musculus [23], “Non-Toxic”. The results for the GI50 in the series with MDA-MB-435 [5], in the series on MDA-MB-435 [9] and in the series with MDA-MB-435 [11] were 9 nM, 7 nM and 6 nM, respectively. In the series on SCC-4 [22], the TGI result was “inactive”. Further, the CLH was determined as 15 µL/min/mg with Liver [6] and 300 µL/min/mg with Liver [24]. For the same compound, the figures for the RatioGI50 in the series with MDA-MB-435 [7] and with MDA-MB-435 [16] were 1.5 and 1.2, respectively. Also, in the series on Plasma, the Drug uptake entry is listed as “Not Active”. Besides, in the series on Mus musculus [10], the “beta t1/2” value was found to be 0.135 h. For the same compound, in the series on Mus musculus [13], the area under the curve (AUC) is 3500 ng·h/mL. In the series on HeLa, this compound gave a pIC50 of 8.40. This compound also gave a Cmax in the series on Mus musculus [15] of 19000 ng/mL.

The GI50 is the concentration giving 50% growth inhibition. By AUC is commonly meant the area under the concentration-time curve, a measure of exposure. A higher AUC goes with more exposure. What is called pIC50 is −log10 of the IC50, conventionally taken in molar units. Read a low pIC50 as a large IC50. In general, Cmax refers to the peak of the concentration-time curve.
